Measured values from PubChem BioAssay AID2465 (Broad Institute, 2010).
The whole screen tested about 24,000 compounds, of which fewer than 10 were called active. Rule as the data show it: active = caspase activation above about 5.9%; inconclusive = no clear call, values can overlap the other calls; inactive = below about 2.2%. A selection follows.

experiment: Bcl2-A1 antagonists releasing BIM, apoptosis – cell-based, luminescence, HTS, two replicates, primary screen (AID 2465); conditions: MEF A1-2A-BIM cells, caspase-Glo luminescence, 3 h; hits give high values; percent of clofoctol response, DMSO zero; concentration not given here
Procedure, shortened: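 Material: mouse embryonic fibroblasts co-expressing A1 and BIM (A1-2A-BIM), primed for A1 dependence / Quantity: 2500 cells/well / Buffer or medium: RPMI-1640 growth medium with 10% FBS / Doses: 50 nL compound per well, pinned / Schedule: 3 h compound exposure at 37 °C / Signal: Caspase-Glo luminescence (DEVD substrate) / Measure: Caspase-3/7 activation, seen as rise in luminescence signal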

Caspase activation, inactive:
C[C@@H]1CN([C@@H](C)CO)C(=O)c2cc(NC(=O)CCCCCC(=O)Nc3ccccc3N)ccc2O[C@@H](C)CCCCO[C@@H]1CN(C)CC1CCCCC1 0.522%
C[C@@H]1CCCCO[C@@H](CN(C)C(=O)C2CCCCC2)[C@H](C)CN([C@H](C)CO)C(=O)c2cc(NC(=O)Cc3ccccc3)ccc2O1 3.18%
C[C@@H]1CCCCO[C@@H](CN(C)S(=O)(=O)c2cccs2)[C@H](C)CN([C@H](C)CO)C(=O)c2cc(NC(=O)CCCN(C)C)ccc2O1 0.621%
Cc1ccc(S(=O)(=O)N(C)C[C@@H]2Oc3ccc(NC(=O)NC4CCCCC4)cc3C(=O)N([C@@H](C)CO)C[C@H]2C)cc1 -0.781%
C[C@H](CO)N1C[C@H](C)[C@H](CN(C)C(=O)Nc2ccccc2)Oc2c(NC(=O)Nc3ccc(C(F)(F)F)cc3)cccc2C1=O -0.159%
C[C@@H]1CCCCO[C@@H](CN(C)Cc2ccc(Cl)c(Cl)c2)[C@H](C)CN([C@@H](C)CO)C(=O)c2cc(NS(C)(=O)=O)ccc2O1 -0.491%
Cc1ccc(S(=O)(=O)Nc2ccc3c(c2)C(=O)N([C@@H](C)CO)C[C@@H](C)[C@H](CN(C)Cc2ccc4c(c2)OCO4)OCCCC[C@@H](C)O3)cc1 0.694%
C[C@H](CO)N1C[C@H](C)[C@@H](CN(C)C(=O)Nc2ccc(F)cc2)OCCCC[C@H](C)Oc2ccc(NC(=O)c3ccncc3)cc2C1=O 0.454%
CC(C)NC(=O)Nc1ccc2c(c1)C(=O)N([C@H](C)CO)C[C@@H](C)[C@@H](CN(C)Cc1ccncc1)O2 1.1%
C[C@@H]1CN([C@@H](C)CO)C(=O)c2cccc(NS(=O)(=O)c3ccccc3)c2O[C@@H]1CN(C)S(=O)(=O)c1ccc(F)cc1 0.0248%
COc1ccc(S(=O)(=O)Nc2ccc3c(c2)C(=O)N([C@@H](C)CO)C[C@@H](C)[C@H](CN(C)Cc2ccc(C(F)(F)F)cc2)OCCCC[C@@H](C)O3)cc1 -1.2%
C[C@H]1CN([C@@H](C)CO)C(=O)Cc2cc(NS(=O)(=O)c3ccccc3)ccc2O[C@@H]1CN(C)Cc1ccc(C(=O)Nc2ccccc2N)cc1 1.17%
Cc1noc(C)c1NC(=O)N(C)C[C@@H]1OCCCC[C@@H](C)Oc2ccc(NC(=O)C3CCCCC3)cc2C(=O)N([C@@H](C)CO)C[C@H]1C -0.914%
C[C@H]1CN([C@@H](C)CO)C(=O)Cc2cc(NC(=O)C3CCCCC3)ccc2O[C@H]1CN(C)C(=O)Nc1ccc(C(F)(F)F)cc1 0.751%
C[C@@H]1CCCCO[C@H](CN(C)Cc2ccc3c(c2)OCO3)[C@H](C)CN([C@@H](C)CO)C(=O)c2cc(NS(=O)(=O)c3cn(C)cn3)ccc2O1 -0.23%
Cc1ccc(S(=O)(=O)Nc2ccc3c(c2)C(=O)N([C@H](C)CO)C[C@@H](C)[C@H](CN(C)C(=O)Nc2ccc(C(F)(F)F)cc2)OCCCC[C@H](C)O3)cc1 -0.505%
COc1ccc(CN(C)C[C@@H]2Oc3ccc(NS(=O)(=O)c4ccc(F)cc4)cc3C(=O)N([C@@H](C)CO)C[C@@H]2C)cc1 -0.363%
C[C@H]1CN([C@@H](C)CO)C(=O)c2cccc(NS(=O)(=O)c3ccc(Cl)cc3)c2O[C@H]1CN(C)S(=O)(=O)c1ccc(Cl)cc1 -1.18%
Cc1ccc(S(=O)(=O)N(C)C[C@@H]2Oc3ccc(NC(=O)Cc4cn(C)c5ccccc45)cc3C(=O)N([C@@H](C)CO)C[C@@H]2C)cc1 0.187%
Cc1noc(C)c1S(=O)(=O)Nc1ccc2c(c1)CC(=O)N([C@@H](C)CO)C[C@H](C)[C@H](CN(C)C(=O)Nc1cccc3ccccc13)O2 0.254%
O=C(CCCCCCC(=O)Nc1ccccc1O)N/N=C/c1ccc(CO)o1 -0.255%
COC(=O)CCCCCCC(=O)N/N=C/c1ccc2ccccc2c1O -1.41%
COc1ccc(NC(=O)N(C)C[C@H]2OCCCC[C@@H](C)Oc3ccc(NC(=O)NC4CCCCC4)cc3C(=O)N([C@@H](C)CO)C[C@H]2C)cc1 0.476%
C[C@@H]1CN([C@@H](C)CO)C(=O)c2cc(NS(=O)(=O)c3cn(C)cn3)ccc2O[C@@H]1CN(C)Cc1ccc(C(=O)Nc2ccccc2N)cc1 0.311%
C[C@H]1CN([C@@H](C)CO)C(=O)c2cc(NC(=O)C3CCCCC3)ccc2O[C@H]1CN(C)C(=O)Nc1ccccc1 0.892%
C[C@@H]1CCCCO[C@@H](CN(C)Cc2ccc(C(=O)O)cc2)[C@@H](C)CN([C@@H](C)CO)C(=O)c2cc(NC(=O)Nc3ccc(C(F)(F)F)cc3)ccc2O1 0.286%
COc1ccc(NC(=O)Nc2ccc3c(c2)C(=O)N([C@@H](C)CO)C[C@@H](C)[C@@H](CN(C)Cc2ccncc2)OCCCC[C@@H](C)O3)cc1 -1.58%
C[C@@H]1CN([C@H](C)CO)C(=O)Cc2cc(NC(=O)CCC(F)(F)F)ccc2O[C@@H]1CN(C)Cc1ccncc1 0.918%
COc1ccc(NC(=O)N(C)C[C@H]2OCCCC[C@@H](C)Oc3ccc(NC(=O)c4ccncc4)cc3C(=O)N([C@@H](C)CO)C[C@H]2C)cc1 -1.47%
COc1ccc(C(=O)Nc2cccc(-n3cc(C(=O)NO)nn3)c2)cc1 -0.373%
COc1ccc(S(=O)(=O)Nc2ccc3c(c2)C(=O)N([C@@H](C)CO)C[C@H](C)[C@H](CN(C)S(=O)(=O)c2ccc(F)cc2)OCCCC[C@@H](C)O3)cc1 0.149%
C[C@H]1CN([C@@H](C)CO)C(=O)CCCn2cc(nn2)CO[C@@H]1CN(C)S(=O)(=O)c1cccc(C#N)c1 0.238%
Cc1noc(C)c1S(=O)(=O)N(C)C[C@@H]1Oc2ccc(NC(=O)Cn3cnnn3)cc2CC(=O)N([C@@H](C)CO)C[C@H]1C -0.944%
C[C@@H]1CN([C@@H](C)CO)C(=O)Cc2cc(NC(=O)CCCCCC(=O)Nc3ccccc3N)ccc2O[C@@H]1CN(C)C(=O)NC1CCCCC1 0.875%
